How the values were obtained:
B16-F10 [1] = experiment: Potentiation of temozolomide-induced cytotoxicity against mouse B16F10 cells xenografted in C57BL/6 mouse assessed as growth inhibition at 5 mg/kg/day, po after 17 days relative to temozolomide monotherapy; type: functional
Outline: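 B16F10 syngeneic model: 6×10^4 cells in 50% matrigel injected sc into the flank of 6–8 week old female C57BL/6 mice (20 g), allocated to groups by injection order. Inhibitor given po bid days 6–11 at 1, 5 or 12.5 mg/kg/day; temozolomide 50 mg/kg/day po qd days 6–11. Tumor volume by caliper as L×W²/2; TGI versus temozolomide alone.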

Cytochrome P450 1A2 = target: T1, Cytochrome P450 1A2 (Homo sapiens, UniProt P05177); experiment: Inhibition of CYP1A2 in human liver microsomes; type: ADME, Microsome
T1 sequence (P05177 whole entry): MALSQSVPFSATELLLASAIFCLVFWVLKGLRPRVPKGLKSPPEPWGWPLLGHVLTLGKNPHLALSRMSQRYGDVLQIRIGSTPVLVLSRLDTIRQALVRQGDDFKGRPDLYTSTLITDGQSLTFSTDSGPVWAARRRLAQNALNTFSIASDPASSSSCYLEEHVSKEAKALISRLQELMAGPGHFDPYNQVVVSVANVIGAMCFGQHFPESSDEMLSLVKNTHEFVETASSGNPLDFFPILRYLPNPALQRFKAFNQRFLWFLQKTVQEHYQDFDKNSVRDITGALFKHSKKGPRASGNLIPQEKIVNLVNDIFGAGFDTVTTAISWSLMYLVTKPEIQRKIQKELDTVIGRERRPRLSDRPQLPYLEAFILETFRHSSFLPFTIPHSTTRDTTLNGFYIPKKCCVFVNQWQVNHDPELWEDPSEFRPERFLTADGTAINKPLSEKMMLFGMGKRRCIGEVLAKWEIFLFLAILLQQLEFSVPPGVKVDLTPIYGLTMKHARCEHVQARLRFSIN

[2] = Half life in cynomolgus monkey at 2.5 mg/kg, iv; type: ADME, organism-based, Macaca fascicularis; design: dose 2.5 mg/kg, route intravenous; settings: in vivo
[3] = Protein binding in CD1 mouse plasma at 5 uM; type: ADME, cell-free; settings: read-out: PPB (converted)
B16-F10 [4] = experiment: Antitumor activity against mouse B16F10 cells xenografted in C57BL/6 mouse assessed as tumor volume at 12.5 mg/kg/day, po after 14 days; type: functional
[5] = Cmax in Beagle dog at 2.5 mg/kg, po; type: ADME, organism-based, Canis lupus familiaris; design: dose 2.5 mg/kg, route oral; settings: in vivo
[6] = Clearance in CD1 mouse at 10 mg/kg; type: ADME, organism-based; design: dose 10 mg/kg; settings: in vivo
Outline: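 Mouse pharmacokinetics. Oral dose of 10 mg/kg in 2.5% EtOH, 1 drop Tween-80 and 25% PEG400 in PBS. Intravenous dose of 3 mg/kg in 2.5% EtOH, 5% DMSO, 1 drop Tween-80 and 25% PEG400 in PBS.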

MX1 [7] = experiment: Potentiation of carboplatin-induced cytotoxicity against human MX1 cells xenografted in SCID mouse assessed as growth inhibition at 12.5 mg/kg/day, sc osmotic minipump after 42 days relative to carboplatin monotherapy; type: functional; settings: route subcutaneous
Outline: (§1)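 MX-1 xenograft: 0.2 cc of 1:10 tumor brei injected sc into the flank of female SCID mice on day 0; size-matched on day 15, 10 mice/group. Inhibitor 1–50 mg/kg/day by sc osmotic minipump for 14 days from day 18; carboplatin 10 mg/kg ip on days 20, 24 and 28. Caliper volumes as L×W²/2; TGI relative to carboplatin alone.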

[8] = Water solubility of compound at physiological pH; type: physicochemical
[9] = Oral bioavailability in Beagle dog at 2.5 mg/kg; type: ADME, organism-based, Canis lupus familiaris; settings: in vivo
[10] = Volume of distribution at steady state in Beagle dog at 2.5 mg/kg; type: ADME, organism-based, Canis lupus familiaris; design: dose 2.5 mg/kg; settings: in vivo, read-out: Vdss
[11] = Oral bioavailability in cynomolgus monkey at 2.5 mg/kg; type: ADME, organism-based, Macaca fascicularis; settings: in vivo
[12] = Half life in CD1 mouse at 3 mg/kg, iv; type: ADME, organism-based; design: dose 3 mg/kg, route intravenous; settings: in vivo
Outline: (§2)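 Mouse PK: oral dose 10 mg/kg in 2.5% EtOH, 1 drop Tween-80, 25% PEG400 in PBS; iv dose 3 mg/kg in 2.5% EtOH, 5% DMSO, 1 drop Tween-80, 25% PEG400 in PBS. Oral bioavailability, iv half-life, oral AUC and Cmax derived from plasma profiles.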

Cytochrome P450 2D6 = Cytochrome P450 2D6 (Homo sapiens, UniProt P10635); experiment: Inhibition of CYP2D6 in human liver microsomes; type: ADME, Microsome
Cytochrome P450 2D6, sequence (P10635 whole entry): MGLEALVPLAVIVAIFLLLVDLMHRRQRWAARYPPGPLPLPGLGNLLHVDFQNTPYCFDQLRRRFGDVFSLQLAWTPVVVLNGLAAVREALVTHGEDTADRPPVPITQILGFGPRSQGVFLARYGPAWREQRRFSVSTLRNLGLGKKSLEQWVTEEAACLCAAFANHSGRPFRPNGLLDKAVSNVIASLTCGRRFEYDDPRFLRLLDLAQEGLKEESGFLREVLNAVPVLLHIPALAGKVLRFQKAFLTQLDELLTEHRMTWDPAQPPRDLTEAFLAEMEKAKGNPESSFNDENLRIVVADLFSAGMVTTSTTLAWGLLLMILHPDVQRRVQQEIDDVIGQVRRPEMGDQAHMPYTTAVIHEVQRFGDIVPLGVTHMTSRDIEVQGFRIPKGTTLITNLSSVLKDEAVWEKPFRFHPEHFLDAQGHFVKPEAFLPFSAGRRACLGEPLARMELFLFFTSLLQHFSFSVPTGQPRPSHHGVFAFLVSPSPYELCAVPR

[13] = Volume of distribution at steady state in CD1 mouse at 10 mg/kg; type: ADME, organism-based; design: dose 10 mg/kg; settings: in vivo, read-out: Vdss
[14] = Clearance in Beagle dog at 2.5 mg/kg; type: ADME, organism-based, Canis lupus familiaris; design: dose 2.5 mg/kg; settings: in vivo
Cytochrome P450 2E1 = Cytochrome P450 2E1 (Homo sapiens, UniProt P05181); experiment: Inhibition of CYP2E1 in human liver microsomes; type: ADME, Microsome
Cytochrome P450 2E1, sequence (P05181 whole entry): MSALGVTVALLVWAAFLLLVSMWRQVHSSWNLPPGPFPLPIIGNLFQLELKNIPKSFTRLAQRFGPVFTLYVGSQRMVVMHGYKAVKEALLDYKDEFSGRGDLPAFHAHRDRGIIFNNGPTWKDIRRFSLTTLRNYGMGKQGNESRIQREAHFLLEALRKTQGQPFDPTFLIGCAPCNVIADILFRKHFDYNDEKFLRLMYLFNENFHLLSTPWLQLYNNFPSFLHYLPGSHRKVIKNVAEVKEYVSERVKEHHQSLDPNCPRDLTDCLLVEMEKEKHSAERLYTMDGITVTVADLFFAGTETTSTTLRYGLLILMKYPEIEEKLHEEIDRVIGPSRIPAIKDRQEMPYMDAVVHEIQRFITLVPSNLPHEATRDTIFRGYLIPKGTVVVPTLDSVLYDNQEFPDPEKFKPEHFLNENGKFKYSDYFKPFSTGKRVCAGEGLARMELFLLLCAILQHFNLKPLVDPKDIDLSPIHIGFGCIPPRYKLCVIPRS

[15] = AUC in CD1 mouse at 10 mg/kg, po; type: ADME, organism-based; design: dose 10 mg/kg, route oral; settings: plasma; outline: as §2
[16] = Cmax in cynomolgus monkey at 2.5 mg/kg, po; type: ADME, organism-based, Macaca fascicularis; design: dose 2.5 mg/kg, route oral; settings: in vivo
Cytochrome P450 3A4 = Cytochrome P450 3A4 (Homo sapiens, UniProt P08684); experiment: Inhibition of CYP3A4 in human liver microsomes; type: ADME, Microsome
Cytochrome P450 3A4, sequence (P08684 whole entry): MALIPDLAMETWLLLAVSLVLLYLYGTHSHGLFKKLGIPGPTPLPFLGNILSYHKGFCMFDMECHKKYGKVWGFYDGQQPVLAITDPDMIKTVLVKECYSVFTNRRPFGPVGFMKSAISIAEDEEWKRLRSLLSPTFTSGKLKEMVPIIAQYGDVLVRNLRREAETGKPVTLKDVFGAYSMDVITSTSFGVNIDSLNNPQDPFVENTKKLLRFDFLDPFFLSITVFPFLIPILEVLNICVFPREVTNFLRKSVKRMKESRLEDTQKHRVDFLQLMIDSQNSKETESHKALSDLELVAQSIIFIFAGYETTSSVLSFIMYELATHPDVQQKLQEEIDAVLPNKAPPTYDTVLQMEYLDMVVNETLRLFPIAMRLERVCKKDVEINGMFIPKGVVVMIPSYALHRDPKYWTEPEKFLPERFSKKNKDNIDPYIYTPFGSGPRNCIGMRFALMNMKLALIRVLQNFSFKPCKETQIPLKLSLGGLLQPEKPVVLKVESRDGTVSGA

[17] = Protein binding in human plasma at 5 uM; type: ADME, cell-free; settings: read-out: PPB (converted)
MX1 [18] = experiment: Potentiation of carboplatin-induced cytotoxicity against human MX1 cells xenografted in SCID mouse assessed as growth inhibition at 50 mg/kg/day, sc osmotic minipump after 42 days relative to carboplatin monotherapy; type: functional; settings: route subcutaneous; outline: as §1
[19] = Oral bioavailability in Sprague-Dawley rat at 5 mg/kg; type: ADME, organism-based; settings: in vivo
[20] = Volume of distribution at steady state in Sprague-Dawley rat at 5 mg/kg; type: ADME, organism-based; design: dose 5 mg/kg; settings: in vivo, read-out: Vdss
MX1 [21] = experiment: Potentiation of cyclophosphamide-induced cytotoxicity against human MX1 cells xenografted in SCID mouse assessed as growth inhibition at 5 mg/kg/day, sc osmotic minipump after 48 days relative to cyclophosphamide monotherapy; type: functional; settings: route subcutaneous
Outline: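 Female SCID mice bearing sc MX-1 brei (0.2 cc of 1:10, day 0), size-matched on day 15, 10 per group. Inhibitor 5, 12.5 or 25 mg/kg/day by sc osmotic minipump for 14 days from day 18; cyclophosphamide 12.5 mg/kg ip on days 20, 24 and 28. Volumes from caliper L×W²/2; TGI versus cyclophosphamide alone.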

Activity (Cytochrome P450 1A2): Not Active
half-life [2]: 1.9 h
fraction unbound at 5 µM [3]: 0.59
Cmax [5]: 800 ng/mL
clearance [6]: 68.3 mL/min/kg
solubility [8]: > 5000 µg/mL
bioavailability [9]: 72%
Vd [10]: 2.2 L/kg
bioavailability [11]: 56%
half-life [12]: 1.6 h
Activity (Cytochrome P450 2D6): Not Active
Vd [13]: 9.4 L/kg
clearance [14]: 10 mL/min/kg
Activity (Cytochrome P450 2E1): Not Active
AUC [15]: 2200 ng·h/mL
Cmax [16]: 300 ng/mL
Activity (Cytochrome P450 3A4): Not Active
fraction unbound at 5 µM [17]: 0.59
bioavailability [19]: 61%
Vd [20]: 3.6 L/kg
Structure (SMILES): C[C@]1(c2nc3c(C(N)=O)cccc3[nH]2)CCCN1 [VELIPARIB]
TGI (B16-F10 [1]): 60%
Activity (B16-F10 [4]): 2452 mm3
TGI (MX1 [7]): 58%
TGI (MX1 [18]): 91%
TGI (MX1 [21]): 31%

Reference: ChEMBL document CHEMBL1139389, “Discovery of the Poly(ADP-ribose) polymerase (PARP) inhibitor 2-[(R)-2-methylpyrrolidin-2-yl]-1H-benzimidazole-4-carboxamide (ABT-888) for the treatment of cancer” (J Med Chem, 2009)
